Results of several laboratories.
Protocols differ between the studies behind these lines.

Structure (SMILES)	target or system	read-out	technique	tested at	setting	endpoint	result
Cn1nnc2c(C(N)=O)ncn2c1=O	MGC-803	cell growth or viability				EC50	356 µM
O=C(Nc1ccc2c(c1)OC(F)(F)O2)Nc1ccc(Cl)c(C(F)(F)F)c1	Salmonella	microbial growth			clinical isolate	MIC	> 100 µM
O=C1O[C@H]([C@@H](O)CO)C(O)=C1O		DPPH scavenging	absorbance	160 µM		inhibition	70.9%
COc1cc(-c2ccc(-c3ccc(C(=N)N)nc3)s2)cc(OC)c1OC	NCI/ADR-RES	cell growth or viability	SRB			GI50	5.2 µM
COc1cc(C=Cc2cc(-c3ccccc3)nc(O)n2)ccc1O		DPPH scavenging		12.5 µg/mL		inhibition	38.3%
CN(O)N=Nc1ccc(S(=O)(=O)Nc2nccs2)cc1		DPPH scavenging	absorbance	120 µg/mL		inhibition	16.4%
O=C1O[C@H]([C@@H](O)CO)C(O)=C1O		DPPH scavenging		100 µg/mL		inhibition	81.3%
Oc1ccc(Br)cc1C=NCCN1CCOCC1		DPPH scavenging	absorbance	80 µM		inhibition	17.4%
CCN(O)N=Nc1ccc(S(=O)(=O)Nc2onc(C)c2C)cc1		DPPH scavenging	absorbance	120 µg/mL		inhibition	22.5%
C[C@@H](O)[C@H]1C(=O)N2C(C(=O)O)=C(S[C@@H]3CN[C@H](C(=O)N(C)C)C3)[C@H](C)[C@H]12	Serratia fonticola	microbial growth	broth dilution		clinical isolate	MIC	32 µg/mL
COc1cc(C=Cc2cc(-c3ccc(N(C)C)cc3)nc(O)n2)ccc1O		DPPH scavenging		100 µg/mL		inhibition	71.7%
O=S(=O)(Nc1nccs1)c1ccc(N=NN(O)c2ccccc2)cc1		DPPH scavenging	absorbance	20 µg/mL		inhibition	24.1%
